Experimental data from ChEMBL document CHEMBL4261586, “Conjugation of a 5-nitrofuran-2-oyl moiety to aminoalkylimidazoles produces non-toxic nitrofurans that are efficacious in vitro and in vivo against multidrug-resistant Mycobacterium tuberculosis” (Eur J Med Chem, 2018).
Converted amounts (≈) assume the structure as drawn.

Experiments:
Type in all cases: functional
[1] = tested on: Mycobacterium tuberculosis; assay: Antimycobacterial activity against multidrug-resistant Mycobacterium tuberculosis 5023 harboring rpoB S531L/katG S315T mutation mutation after 7 days by resazurin microtitre plate assay
In short: (§1)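 REMA in Middlebrook 7H9 with OADC. Three-week culture vortexed with glass beads, adjusted to 1.0 McFarland (about 3×10⁸ bacteria/mL) and diluted 20-fold. Final concentrations 1.6–200 via 2-fold dilutions; growth control plus 1% ([…] diluted) control. 7 days at 35 °C, then 0.01% resazurin for 18 h; fluorescence ex 520/em 590 nm. MIC taken where fluorescence plateaued or matched the 1% control (t-test).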

[2] = tested on: Mycobacterium tuberculosis; assay: Antimycobacterial activity against multidrug-resistant Mycobacterium tuberculosis 7106 harboring rpoB S531L/katG S315T mutation after 7 days by resazurin microtitre plate assay; in short: as §1
[3] = tested on: Mycobacterium tuberculosis; assay: Antimycobacterial activity against multidrug-resistant Mycobacterium tuberculosis 2712 harboring rpoB S531L/katG I335V/ahpC T10 mutation after 7 days by resazurin microtitre plate assay; in short: as §1
[4] = tested on: Mycobacterium tuberculosis; assay: (§2) Antitubercular activity against multidrug-resistant Mycobacterium tuberculosis 2712 infected in C57BL/6 mouse assessed as tubercular foci index at 28 mg/kg, po administered via gavage over 42 days (excluding weekends) cotreated with prothionamide, levofloxacin and p-aminosalicylic acid (reference value: 3.46 +/- 0.09)
[5] = tested on: Mycobacterium tuberculosis; assay: as §2, with “colony forming units per lung mass units” for “tubercular foci index”, “85.7” for “3.46”, “5.3 x 10^3)” for “0.09)”
[6] = tested on: Mycobacterium tuberculosis; assay: as §2, with “lung mass” for “tubercular foci”, “1.81” for “3.46”, “0.12)” for “0.09)”

Row | SMILES | MIC [1] | MIC [2] | MIC [3] | Activity_index [4] | Activity [5] | Activity_index [6]
1 | Cc1cnc(C)n1C1CCN(C(=O)c2ccc([N+](=O)[O-])o2)C1 (stereo not drawn) | 25 µg/mL (≈ 82.2 µM) | 12.5 µg/mL (≈ 41.1 µM) | 25 µg/mL (≈ 82.2 µM) |  |  | 
2 | Cc1cnc(-c2ccccc2)n1CC1CCN(C(=O)c2ccc([N+](=O)[O-])o2)C1 (stereo not drawn) | 6.2 µg/mL (≈ 16.3 µM) | 6.2 µg/mL (≈ 16.3 µM) | 3.1 µg/mL (≈ 8.15 µM) |  |  | 
3 | CCCn1c(C)cnc1C1CN(C(=O)c2ccc([N+](=O)[O-])o2)C1 | 3.1 µg/mL (≈ 9.74 µM) | 3.1 µg/mL (≈ 9.74 µM) | 0.8 µg/mL (≈ 2.51 µM) | 2.54 | 10.6 ×10³ CFU | 1.15
4 | Cc1cnc(CCNC(=O)c2ccc([N+](=O)[O-])o2)n1C1CCC1 | 12.5 µg/mL (≈ 39.3 µM) | 12.5 µg/mL (≈ 39.3 µM) | 12.5 µg/mL (≈ 39.3 µM) |  |  | 
5 | Cc1cnc(CC2CCN(C(=O)c3ccc([N+](=O)[O-])o3)C2)n1CC1CC1 (stereo not drawn) | 6.2 µg/mL (≈ 17.3 µM) | 12.5 µg/mL (≈ 34.9 µM) | 1.6 µg/mL (≈ 4.46 µM) |  |  | 
